Active and inactive are the calls of the source. No cut-off for these calls is given here.
Legend:
[1] = system: A549; assay: Binding affinity to human TERT promoter DNA sequence in human A549 cells assessed as telomere restriction fragment length at 0.8 uM after 30 days by TeloTAGGG-based chemiluminescence assay (reference value: 3.6 kb); type: cell-based
Summary of the method: (§1)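 Genomic DNA from A549 cells kept long-term with 0.4 or 0.8 μM compound (medium changed every 3 days, replated every 6 days). DNA isolated with DNAzol. 2 µg digested with RsaI/HinfI, run on 0.8% agarose, Southern-blotted, hybridized with DIG-labeled telomeric probe, anti-DIG alkaline phosphatase, chemiluminescence. Mean TRF = Σ(ODi)/Σ(ODi/Li).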

[2] = system: A549; assay: Antiproliferative activity against human A549 cells assessed as effect on population doubling at 0.4 uM up to 42 days; type: functional, cell-based
Summary of the method: (§2)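 A549 cells (1.5×10^5) seeded in RPMI 1640 + 10% FBS with 0.4 or 0.8 μM perylene or medium only. Medium changed every 3 days. Every 6 days, at confluence, cells were trypsinized, counted by hemocytometer and replated at 1.5×10^5. Population doublings n = (log Pn − log P0)/log 2, cumulated against time. Three independent experiments.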

[3] = system: A549; assay: Cytotoxicity against human A549 cells assessed as colony formation at 0.4 uM incubated for 54 days followed by subculturing in compound-free medium measured after 14 days by crystal violet staining method relative to control; type: functional
Summary of the method: (§3)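 A549 cells from the long-term culture (0.4 or 0.8 μM, medium changed every 3 days, replated every 6 days) were collected on the stated day. 2×10^3 cells seeded per 10-cm dish, fed every 4-5 days. Colonies stained with crystal violet after 14 days and counted; expressed as % of control. Controls under 25 colonies excluded. Three independent experiments.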

[4] = system: A549; assay: Induction of senescence in human A549 cells assessed as cell enlargement at 0.4 uM incubated for 54 days followed by subculturing on compound-free medium measured after 48 hrs by fluorescence microscopic analysis; type: functional, cell-based
Summary of the method: (§4)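 A549 cells from the long-term treatment replated and grown 48 h. Fixed in 2% formaldehyde/0.2% glutaraldehyde for 5 min at RT. Stained overnight with 1 mg/ml X-gal in pH 6 citrate/phosphate buffer with 5 mM ferro/ferricyanide, 150 mM NaCl, 2 mM MgCl2. Enlarged blue cells scored by microscopy.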

[5] = system: A549; assay: Cytotoxicity against human A549 cells assessed as colony formation at 0.4 uM incubated for 6 days followed by subculturing in compound-free medium measured after 14 days by crystal violet staining method relative to control; type: functional; summary of the method: as §3
[6] = system: A549; assay: Cytotoxicity against human A549 cells assessed as colony formation at 0.4 uM incubated for 24 days followed by subculturing in compound-free medium measured after 14 days by crystal violet staining method relative to control; type: functional; summary of the method: as §3
[7] = system: A549; assay: Binding affinity to human TERT promoter DNA sequence in human A549 cells assessed as telomere restriction fragment length at 0.4 uM after 6 days by TeloTAGGG-based chemiluminescence assay (reference value: 3.6 kb); type: cell-based; summary of the method: as §1
[8] = system: A549; assay: Antiproliferative activity against human A549 cells assessed as decrease in population doubling at 0.8 uM after 18 days; type: functional, cell-based; summary of the method: as §2
[9] = species: Homo sapiens; assay: Binding affinity to human TERT2 5'-GGGGGCTGGGCCGGGGACCCGGGAGGGGTCGGGACGGGGCGGGG-3' DNA assessed as induction of intramolecular G-quadruplex formation at 4 uM after 10 hrs by PAGE analysis
Summary of the method: (§5)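 FAM-labeled G-rich strand (2 µM) and complementary C-rich strand (2 µM) with compound in 10 mM Tris-HCl pH 7.4, 100 mM KCl. Heated to 95 °C for 5 min, slowly cooled to 55 °C, held 10 h, then cooled to 4 °C. Duplex vs G-quadruplex resolved on 16% native PAGE with 50 mM KCl (4 °C, 350 V, 10 h) and fluorescence-imaged.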

[10] = system: A549; assay: Binding affinity to human TERT promoter DNA sequence in human A549 cells assessed as inhibition of telomerase-mediated MTS primer extension after 24 hrs by fluorescence-based TRAP assay; type: cell-based
Summary of the method: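 A549 cells exposed to compound for 24 h, lysed in CHAPS buffer, protein measured by Bradford. 6 µg lysate protein used as telomerase source in fluorescent TRAP with MTS primer (no G-quadruplex motif), with no phenol-chloroform step. FAM-primer PCR, native PAGE, fluorescence quantified. Mean ± SD of three experiments.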

[11] = system: A549; assay: Binding affinity to human TERT promoter DNA sequence in human A549 cells assessed as telomere restriction fragment length at 0.4 uM after 54 days by TeloTAGGG-based chemiluminescence assay (reference value: 3.6 kb); type: cell-based; summary of the method: as §1
[12] = system: A549; assay: Cytotoxicity against human A549 cells assessed as reduction in colony formation incubated for 24 days followed by subculturing in compound-free medium measured after 14 days by crystal violet staining method; type: functional, cell-based; summary of the method: as §3
[13] = system: A549; assay: Binding affinity to human TERT promoter DNA sequence in human A549 cells assessed as telomere restriction fragment length at 0.8 uM after 6 days by TeloTAGGG-based chemiluminescence assay (reference value: 3.6 kb); type: cell-based; summary of the method: as §1
[14] = system: A549; assay: Induction of senescence in human A549 cells assessed as increase in beta-galactosidase activity at 0.4 uM incubated for 54 days followed by subculturing on compound-free medium measured after 48 hrs by fluorescence microscopic analysis; type: functional, cell-based; summary of the method: as §4
[15] = system: A549; assay: Antiproliferative activity against human A549 cells assessed as decrease in cell viability at 0.4 uM after 42 days; type: functional, cell-based; summary of the method: as §2
[16] = system: A549; assay: Antiproliferative activity against human A549 cells assessed as decrease in population doubling at 0.4 uM after 42 days; type: functional, cell-based; summary of the method: as §2
[17] = system: A549; assay: Binding affinity to human TERT promoter DNA sequence in human A549 cells assessed as decrease in TERT mRNA expression after 24 hrs by semi-quantitative PCR analysis; type: cell-based
Summary of the method: (§6)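 A549 cells (3.0×10^5) grown 24 h in RPMI 1640 + 10% FBS at 37 °C, 5% CO2, then exposed to compound for 24 h. Total RNA by Trizol, reverse transcribed, hTERT amplified with specific primers. Semi-quantitative and real-time SYBR Green PCR (45 cycles), standard-curve method, normalized to GAPDH. Three independent experiments.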

[18] = species: Homo sapiens; assay: Binding affinity to human TERT1 5'-AAGGGGAGGGGCTGGGAGGGCCCGGA-3' DNA assessed as induction of intramoleculsr G-quadruplex formation after 10 hrs by PAGE analysis; summary of the method: as §5
[19] = species: Homo sapiens; assay: Binding affinity to human telomeric 5'-AGATAGTTAGGGTTAGGGTTAGGGTTAGGGTT-3' DNA assessed as induction of intramoleculsr G-quadruplex formation after 10 hrs by PAGE analysis; summary of the method: as §5
[20] = system: A549; assay: Antiproliferative activity against human A549 cells assessed as cell division arrest at 0.8 uM measured on day 36; type: functional, cell-based; summary of the method: as §2
[21] = system: A549; assay: Binding affinity to human TERT promoter DNA sequence in human A549 cells assessed as telomere restriction fragment length at 0.8 uM after 18 days by TeloTAGGG-based chemiluminescence assay (reference value: 3.6 kb); type: cell-based; summary of the method: as §1
[22] = species: Homo sapiens; assay: Binding affinity to human TERT2 5'-GGGGGCTGGGCCGGGGACCCGGGAGGGGTCGGGACGGGGCGGGG-3' DNA assessed as induction of intermolecular G-quadruplex formation at 8 to 32 uM after 10 hrs by PAGE analysis; summary of the method: as §5
[23] = system: A549; assay: Cytotoxicity against human A549 cells assessed as colony formation at 0.8 uM incubated for 24 days followed by subculturing in compound-free medium measured after 14 days by crystal violet staining method relative to control; type: functional; summary of the method: as §3
[24] = system: A549; assay: Binding affinity to human TERT promoter DNA sequence in human A549 cells assessed as decrease in TERT mRNA expression at 6 uM after 24 hrs by semi-quantitative PCR analysis relative to control; type: cell-based; set-up: scale not given: the % may be the effect or the level left; summary of the method: as §6
[25] = Binding affinity to TSG4 primer DNA (unknown origin) assessed as inhibition of telomerase-mediated extension of primer […] by fluorescence-based TRAP assay
Summary of the method: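 Cell-free TRAP. Compound preincubated with TSG4 primer in telomerase buffer (20 mM Tris-HCl pH 7.4, 1.5 mM MgCl2, 63 mM KCl, 1 mM EGTA, 200 µM dNTPs) at 37 °C for 2 h. Crude telomerase (50 ng) from telomerase-transfected HEK293T added, 30 °C for 30 min. Compound removed by phenol-chloroform, products ethanol-precipitated, PCR with FAM-tagged primer, 8% native PAGE, phosphoimaging. IC50 ± SD from three experiments.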

[26] = system: A549; assay: Cytotoxicity against human A549 cells assessed as colony formation at 0.8 uM incubated for 6 days followed by subculturing in compound-free medium measured after 14 days by crystal violet staining method relative to control; type: functional; summary of the method: as §3
[27] = system: A549; assay: Binding affinity to human TERT promoter DNA sequence in human A549 cells assessed as telomere restriction fragment length at 0.4 uM after 24 days by TeloTAGGG-based chemiluminescence assay (reference value: 3.6 kb); type: cell-based; summary of the method: as §1

Q: Which results are given for CCN(CC)CCN1C(=O)c2ccc3c4cccc5c(N6CCNCC6)ccc(c6ccc(c2c36)C1=O)c54?
A: Activity [1]: 3.2 kilobase; Activity [2]: inactive; Activity [3]: 60%; Activity [4]: Active; Activity [5]: 100%; Activity [6]: 73%; Activity [7]: 3.6 kilobase; Activity [8]: Active; Activity [9]: Active; Activity [10]: Dose-dependent effect; Activity [11]: 2.9 kilobase; Activity [12]: Dose-dependent effect; Activity [13]: 3.6 kilobase; Activity [14]: Active; Activity [15]: inactive; Activity [16]: Active; Activity [17]: Dose-dependent effect; Activity [18]: Dose-dependent effect; Activity [19]: Dose-dependent effect; Activity [20]: Active; Activity [21]: 3.5 kilobase; Activity [22]: Active; Activity [23]: 35%; Activity [24]: 37%; IC50 [25]: 800 nM; inhibition [25]: Dose-dependent effect; Activity [26]: 100%; Activity [27]: 3.5 kilobase
